Assay [1] relates to Escherichia coli. In words: Antibacterial activity against Escherichia coli MC4100 EC2026. The format is functional. The method in brief: (§1)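 MIC (μg/mL) by standard broth microtitration dilution following NCCLS M7-A5 for aerobically growing bacteria. Panel: Gram-negative E. coli MC4100 (wild-type) and E. coli Tol C (membrane efflux-pump deficient); Gram-positive Enterococcus faecalis, Staphylococcus aureus and Streptococcus pyogenes.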

Assay [2] relates to Escherichia coli. In words: Antibacterial activity against membrane efflux-pump deficient Escherichia coli Tol C EC2549. Type of assay: functional. The method, boiled down: as §1
The subject of assay [3] is Enterococcus faecalis. In words: Antibacterial activity against Enterococcus faecalis MGH-2 EF1-1. The format is functional. The method in brief: as §1
Assay [4] relates to Staphylococcus aureus. In words: Antibacterial activity against Staphylococcus aureus UC-76 SA-1. Type of assay: functional. The method in brief: as §1
Assay [5] relates to Streptococcus pyogenes. The assay is described as follows: Antibacterial activity against Streptococcus pyogenes C-203 SP1-1. The format is functional. The method in brief:
as §1

The nature of assay [6]: Inhibition of Escherichia coli H560 DNA gyrase assessed as DNA cleavage.

Values after ≈ are worked out from the molar mass of the structure shown. Bounds are passed on as bounds.

`CN[C@H]1CCN(c2c(F)cc3c(=O)n(NC)c(=O)n(C4CC4)c3c2Cl)C1`: the minimal inhibitory concentration (MIC) was greater than 64 µg/mL in assay [1]; 8 µg/mL (≈ 21 µM) in assay [2]; greater than 64 µg/mL in assay [3]; greater than 64 µg/mL in assay [4]; greater than 64 µg/mL in assay [5].

Consider `NCC1CCN(c2c(F)cc3c(=O)n(N)c(=O)n(C4CC4)c3c2Cl)C1` (stereo not given), for which the MIC was found to be 4 µg/mL (≈ 10.9 µM) in assay [1]; 0.25 µg/mL (≈ 0.68 µM) in assay [2]; 0.25 µg/mL (≈ 0.68 µM) in assay [3]; 0.5 µg/mL (≈ 1.36 µM) in assay [4]; 0.13 µg/mL (≈ 0.353 µM) in assay [5]. Also, in assay [6], the IC50 was determined as 0.3 µM.

`CC(=O)Nn1c(=O)c2cc(F)c(N3CCC(N)C3)c(Cl)c2n(C2CC2)c1=O` (stereo not given): the MIC is 64 µg/mL (≈ 162 µM) in assay [1]; 2 µg/mL (≈ 5.05 µM) in assay [2]; greater than 64 µg/mL in assay [3]; greater than 64 µg/mL in assay [4]; greater than 64 µg/mL in assay [5]. In addition, the half-inhibitory concentration (IC50) in assay [6] is 10 µM.

Regarding `N[C@H]1CCN(c2cc3c(cc2F)c(=O)n(N)c(=O)n3C2CC2)C1`, the MIC amounted to 8 µg/mL (≈ 25.1 µM) in assay [1]; 1 µg/mL (≈ 3.13 µM) in assay [2]; 32 µg/mL (≈ 100 µM) in assay [3]; 64 µg/mL (≈ 200 µM) in assay [4]; 16 µg/mL (≈ 50.1 µM) in assay [5]. Further, the IC50 in assay [6] is 1.6 µM.

For `CC(C)n1c(=O)n(N)c(=O)c2cc(F)c(N3CCC(N)C3)c(Cl)c21` (stereo not given), the MIC in assay [1], in assay [2], in assay [3], in assay [4] and in assay [5] was greater than 64 µg/mL throughout. Besides, in assay [6], the 50% inhibitory concentration (IC50) turned out to be 98 µM.

With `NC1CCN(c2c(F)cc3c(=O)n(N)c(=O)n(C4CCC4)c3c2Cl)C1` (stereo not given), the minimum inhibitory concentration (MIC) in assay [1] was 16 µg/mL (≈ 43.5 µM); in assay [2], 2 µg/mL (≈ 5.44 µM); in assay [3] it was greater than 64 µg/mL; in assay [4] it was greater than 64 µg/mL; in assay [5], greater than 64 µg/mL. Moreover, the IC50 in assay [6] came to 23 µM.

For `NC1CCN(c2c(F)cc3c(=O)n(N)c(=O)n(-c4ccc(F)cc4F)c3c2Cl)C1` (stereo not given), the MIC in assay [1] is greater than 64 µg/mL; in assay [2] it was 64 µg/mL (≈ 150 µM); in assay [3] it was greater than 64 µg/mL; in assay [4], greater than 64 µg/mL; in assay [5], greater than 64 µg/mL. Also, the half-inhibitory concentration (IC50) in assay [6] is greater than 100 µM.

For the compound `NC1CCN(c2c(F)cc3c(=O)n(N)c(=O)n(C4CC4)c3c2F)C1` (stereo not given), the minimal inhibitory concentration (MIC) in assay [1] was 2 µg/mL (≈ 5.93 µM); in assay [2], 0.25 µg/mL (≈ 0.741 µM); in assay [3], 8 µg/mL (≈ 23.7 µM); in assay [4], 8 µg/mL (≈ 23.7 µM); in assay [5] it was 4 µg/mL (≈ 11.9 µM). The IC50 in assay [6] came to 1.3 µM.

Consider `Cc1c(N2CCC(N)C2)c(F)cc2c(=O)n(N)c(=O)n(C3CC3)c12` (stereo not given), for which the MIC in assay [1] was 1 µg/mL (≈ 3 µM); in assay [2], 0.06 µg/mL (≈ 0.18 µM); in assay [3] it was 2 µg/mL (≈ 6 µM); in assay [4], 4 µg/mL (≈ 12 µM); in assay [5], 0.5 µg/mL (≈ 1.5 µM). For the same compound, in assay [6], the half-inhibitory concentration (IC50) stood at 0.1 µM.

In the case of `COc1c(N2CCC(N)C2)c(F)cc2c(=O)n(N)c(=O)n(C3CC3)c12` (stereo not given), the MIC in assay [1] turned out to be 4 µg/mL (≈ 11.4 µM); in assay [2], 0.5 µg/mL (≈ 1.43 µM); in assay [3], 8 µg/mL (≈ 22.9 µM); in assay [4], 8 µg/mL (≈ 22.9 µM); in assay [5] it was 4 µg/mL (≈ 11.4 µM). In addition, the IC50 in assay [6] was determined as 4.3 µM.

With `N[C@H]1CCN(c2c(F)cc3c(=O)n(N)c(=O)n(C4CC4)c3c2C(F)(F)F)C1`, the MIC in assay [1] is 8 µg/mL (≈ 20.7 µM); in assay [2] it was 0.25 µg/mL (≈ 0.645 µM); in assay [3], 32 µg/mL (≈ 82.6 µM); in assay [4], 32 µg/mL (≈ 82.6 µM); in assay [5], 4 µg/mL (≈ 10.3 µM). In addition, the IC50 in assay [6] turned out to be 5.2 µM.

In the case of `NC1CCN(c2cc(F)c3c(=O)n(N)c(=O)n(C4CC4)c3c2F)C1` (stereo not given), the MIC was 32 µg/mL (≈ 94.9 µM) in assay [1]; 4 µg/mL (≈ 11.9 µM) in assay [2]; greater than 64 µg/mL in assay [3]; greater than 64 µg/mL in assay [4]; greater than 64 µg/mL in assay [5]. The IC50 in assay [6] turned out to be 17 µM.

On to `Cc1c(N2CC[C@@H]([C@H](C)N)C2)c(F)c(C(F)F)c2c(=O)n(N)c(=O)n(C3CC3)c12`, for which the minimum inhibitory concentration (MIC) was found to be 64 µg/mL (≈ 156 µM) in assay [1]; 1 µg/mL (≈ 2.43 µM) in assay [2]; 1 µg/mL (≈ 2.43 µM) in assay [3]; 1 µg/mL (≈ 2.43 µM) in assay [4]; 0.25 µg/mL (≈ 0.608 µM) in assay [5]. Further, the IC50 in assay [6] came out at 8.2 µM.

Consider `NC1CCN(c2c(F)c(F)c3c(=O)n(N)c(=O)n(C4CC4)c3c2F)C1` (stereo not given), for which the minimum inhibitory concentration (MIC) came to 2 µg/mL (≈ 5.63 µM) in assay [1]; 0.5 µg/mL (≈ 1.41 µM) in assay [2]; 32 µg/mL (≈ 90.1 µM) in assay [3]; 16 µg/mL (≈ 45 µM) in assay [4]; 16 µg/mL (≈ 45 µM) in assay [5]. In addition, the half-maximal inhibitory concentration (IC50) in assay [6] stood at 3 µM.

On to `Nc1c(F)c(N2CCC(N)C2)c(F)c2c1c(=O)n(N)c(=O)n2C1CC1` (stereo not given), for which the MIC in assay [1] stood at 8 µg/mL (≈ 22.7 µM); in assay [2], 1 µg/mL (≈ 2.84 µM); in assay [3], 64 µg/mL (≈ 182 µM); in assay [4], 32 µg/mL (≈ 90.8 µM); in assay [5] it was 32 µg/mL (≈ 90.8 µM). Moreover, the IC50 in assay [6] is 21 µM.

Regarding `Cc1c(N2CC[C@@H]([C@H](C)N)C2)c(F)cc2c(=O)n(N)c(=O)n(C3CC3)c12`, the minimum inhibitory concentration (MIC) was found to be 1 µg/mL (≈ 2.77 µM) in assay [1]; 0.03 µg/mL (≈ 0.083 µM) in assay [2]; 0.06 µg/mL (≈ 0.166 µM) in assay [3]; 0.06 µg/mL (≈ 0.166 µM) in assay [4]; 0.015 µg/mL (≈ 0.0415 µM) in assay [5]. Moreover, the IC50 in assay [6] turned out to be 0.2 µM.

Turning to `NCC1CCN(c2c(Cl)cc3c(=O)n(N)c(=O)n(C4CC4)c3c2Cl)C1` (stereo not given), the minimal inhibitory concentration (MIC) was determined as 16 µg/mL (≈ 41.6 µM) in assay [1]; 0.5 µg/mL (≈ 1.3 µM) in assay [2]; 4 µg/mL (≈ 10.4 µM) in assay [3]; 4 µg/mL (≈ 10.4 µM) in assay [4]; 2 µg/mL (≈ 5.2 µM) in assay [5]. Also, in assay [6], the IC50 turned out to be 1.2 µM.

As to `Cc1c(F)c(N2CC[C@@H]([C@H](C)N)C2)c(C)c2c1c(=O)n(N)c(=O)n2C1CC1`, the MIC in assay [1] worked out at 2 µg/mL (≈ 5.33 µM); in assay [2] it was 0.03 µg/mL (≈ 0.0799 µM); in assay [3] it was 0.06 µg/mL (≈ 0.16 µM); in assay [4], 0.06 µg/mL (≈ 0.16 µM); in assay [5] it was 0.03 µg/mL (≈ 0.0799 µM). For the same compound, the IC50 in assay [6] is 0.24 µM.

Regarding `CN[C@H]1CCN(c2c(F)cc3c(=O)n(N)c(=O)n(C4CC4)c3c2Cl)C1`, the MIC in assay [1] is 4 µg/mL (≈ 10.9 µM); in assay [2] it was 0.5 µg/mL (≈ 1.36 µM); in assay [3], 16 µg/mL (≈ 43.5 µM); in assay [4] it was 16 µg/mL (≈ 43.5 µM); in assay [5], 8 µg/mL (≈ 21.8 µM). In assay [6], the half-inhibitory concentration (IC50) was found to be 6.1 µM.

As to `CCOc1c(N2CCC(N)C2)c(F)cc2c(=O)n(N)c(=O)n(C3CC3)c12` (stereo not given), the MIC was 32 µg/mL (≈ 88.1 µM) in assay [1]; 4 µg/mL (≈ 11 µM) in assay [2]; greater than 64 µg/mL in assay [3]; greater than 64 µg/mL in assay [4]; 64 µg/mL (≈ 176 µM) in assay [5]. Moreover, the half-inhibitory concentration (IC50) in assay [6] was determined as 11 µM.

For the compound `CCn1c(=O)n(N)c(=O)c2cc(F)c(N3CC[C@H](N)C3)cc21`, the minimal inhibitory concentration (MIC) in assay [1] is 64 µg/mL (≈ 208 µM); in assay [2] it was 16 µg/mL (≈ 52.1 µM); in assay [3], greater than 64 µg/mL; in assay [4], greater than 64 µg/mL; in assay [5], greater than 64 µg/mL. In addition, the IC50 in assay [6] worked out at 35 µM.

Regarding `N[C@H]1CCN(c2c(F)cc3c(=O)n(N)c(=O)n(C4CC4)c3c2Cl)C1`, the minimum inhibitory concentration (MIC) amounted to 0.5 µg/mL (≈ 1.41 µM) in assay [1]; 0.13 µg/mL (≈ 0.367 µM) in assay [2]; 4 µg/mL (≈ 11.3 µM) in assay [3]; 2 µg/mL (≈ 5.65 µM) in assay [4]; 2 µg/mL (≈ 5.65 µM) in assay [5]. For the same compound, in assay [6], the concentration for half-maximal inhibition (IC50) worked out at 0.4 µM.

For `N[C@H]1CCN(c2cc3c(cc2F)c(=O)n(N)c(=O)n3CC2CC2)C1`, the MIC in assay [1] was greater than 64 µg/mL; in assay [2] it was 8 µg/mL (≈ 24 µM); in assay [3] it was greater than 64 µg/mL; in assay [4], greater than 64 µg/mL; in assay [5], greater than 64 µg/mL. Besides, the half-maximal inhibitory concentration (IC50) in assay [6] is 20 µM.

As for `O=C(O)c1cn(C2CC2)c2cc(N3CCNCC3)c(F)cc2c1=O` [CIPROFLOXACIN], the MIC came out at 0.4 µg/mL (≈ 1.21 µM) in assay [3], 4 µg/mL (≈ 12.1 µM) in assay [4] and 2 µg/mL (≈ 6.04 µM) in assay [5].

As usually defined, the MIC is the lowest concentration found to suppress growth. A higher MIC goes with a need for much substance. In general, IC50 refers to the concentration that gives 50% inhibition.

The record behind these values is ChEMBL document CHEMBL1139087, “Structure-activity relationships of 3-aminoquinazolinediones, a new class of bacterial type-2 topoisomerase (DNA gyrase and topo IV) inhibitors” (Bioorg Med Chem Lett, 2007).
